Experimental data: ChEMBL document CHEMBL1122142, “Synthesis and antiinflammatory activity of hexahydrothiopyrano[4,3-c]pyrazoles and related analogues” (J Med Chem, 1982)

Key:
Cavia porcellus [1] = assay: Tested in delayed hypersensitivity skin reaction (DHSR) after subcutaneous administration, activity reported as percent inhibition of erythema/induration of lesion; 0/8; type: functional
Mus musculus [2] = assay: The compound was evaluated for the mouse active Arthus (MAA) reaction activity for an ip dose of 150 mg/kg in mouse; type: functional; settings: route intraperitoneal
Procedure, shortened: (§1)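 CD-1 mice were sensitized ip with a 1:1 Freund's complete adjuvant emulsion containing BSA in saline, 5 weeks before challenge. Compound was suspended in 1% Na CMC in pyrogen-free saline and given as one ip or oral dose 1 h before skin challenge with BSA. Screening doses were 150 mg/kg ip and 300 mg/kg po, with some at 75 or 50 mg/kg ip. Lesions were excised 3.5 h after challenge and weighed against controls.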

Mus musculus [3] = assay: The compound was evaluated for the mouse active Arthus (MAA) reaction activity for peroral dose of 300 mg/kg in mouse; 31-40%; type: functional; settings: route oral; procedure, shortened: as §1
Cavia porcellus [4] = assay: Tested in delayed hypersensitivity skin reaction (DHSR) after subcutaneous administration, activity reported as percent inhibition of erythema/induration of lesion; 7/6; type: functional
Procedure, shortened: (§2)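 Male Hartley guinea pigs were sensitized with Mycobacterium tuberculosis in Freund's incomplete adjuvant, injected into each hind footpad and subcutaneously at the neck. After 3 weeks, 1.2 μg PPD was given intradermally. Compound in sesame oil was given sc, 3 animals per group, 30 min before and 5 h after PPD; screening dose 50 mg/kg.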

Mus musculus [5] = assay: Inhibition of Mouse Active Arthus reaction following 150 mg/Kg i.p.; 41-60% inhibition.; type: functional; settings: Mus musculus, ip
Cavia porcellus [6] = assay: Tested in delayed hypersensitivity skin reaction (DHSR) after subcutaneous administration, activity reported as percent inhibition of erythema/induration of lesion; 24/32; type: functional; procedure, shortened: as §2
Mus musculus [7] = assay: The compound was evaluated for the mouse active Arthus (MAA) reaction activity for an ip dose of 150 mg/kg in mouse; 31-40%; type: functional; settings: route intraperitoneal; procedure, shortened: as §1
Cavia porcellus [8] = assay: Tested in delayed hypersensitivity skin reaction (DHSR) after subcutaneous administration, activity reported as percent inhibition of erythema/induration of lesion; 15/42; type: functional
Cavia porcellus [9] = assay: The compound was evaluated for the delayed hypersensitivity skin reaction (DHSR) activity after subcutaneous administration; 23/37
Cavia porcellus [10] = assay: Tested in delayed hypersensitivity skin reaction (DHSR) after subcutaneous administration, activity reported as percent inhibition of erythema/induration of lesion; 1/20; type: functional
Mus musculus [11] = assay: Mouse active Arthus (MAA) reaction activity was determined for an ip dose of 150 mg/kg in mouse; 31-40%; type: functional; settings: route intraperitoneal
Cavia porcellus [12] = assay: The compound was evaluated for the delayed hypersensitivity skin reaction (DHSR) activity after subcutaneous administration; 0/0
Cavia porcellus [13] = assay: Tested in delayed hypersensitivity skin reaction (DHSR) after subcutaneous administration, activity reported as percent inhibition of erythema/induration of lesion; 24/41; type: functional; procedure, shortened: as §2
Mus musculus [14] = assay: Mouse active Arthus (MAA) reaction activity was determined for an ip dose of 150 mg/kg in mouse; type: functional; settings: route intraperitoneal
Mus musculus [15] = assay: The compound was evaluated for the mouse active Arthus (MAA) reaction activity expressed as inhibitory dose after ip administration; type: functional; settings: read-out: ID50 (the source's name); procedure, shortened: as §1
[16] = Acute toxicity as LD50 value was determined in mice administered orally; type: organism-based; settings: mouse, in vivo, po
[17] = Acute toxicity as LD50 value was determined in mice administered intraperitoneally; type: organism-based; settings: mouse, in vivo, ip
[18] = Therapeutic ratio was determined for peroral administration; settings: po; read-out: TR
Mus musculus [19] = assay: Inhibition of Mouse active Arthus (MAA) reaction activity was determined for peroral dose of 300 mg/kg in mouse; 41-60%; type: functional; settings: route oral
Mus musculus [20] = assay: The compound was evaluated for the mouse active Arthus (MAA) reaction activity expressed as inhibitory dose after oral administration; type: functional; settings: read-out: ID50 (the source's name); procedure, shortened: as §1
[21] = Therapeutic ratio was determined for intraperitoneal administration; type: ADME; settings: ip; read-out: TR
Cavia porcellus [22] = assay: Tested in delayed hypersensitivity skin reaction (DHSR) after subcutaneous administration, activity reported as percent inhibition of erythema/induration of lesion; 12/45; type: functional
Mus musculus [23] = assay: Inhibition of Mouse active Arthus (MAA) reaction activity was determined for peroral dose of 300 mg/kg in mouse; type: functional; settings: route oral
Cavia porcellus [24] = assay: Tested in delayed hypersensitivity skin reaction (DHSR) after subcutaneous administration, activity reported as percent inhibition of erythema/induration of lesion; 4/12; type: functional; procedure, shortened: as §2
Mus musculus [25] = assay: Inhibition of Mouse active Arthus (MAA) reaction activity was determined for an ip dose of 150 mg/kg in mouse; 21-30%; type: functional; settings: route intraperitoneal
Cavia porcellus [26] = assay: Tested in delayed hypersensitivity skin reaction (DHSR) after subcutaneous administration, activity reported as percent inhibition of erythema/induration of lesion; 4/6; type: functional; procedure, shortened: as §2
Mus musculus [27] = organism: Mus musculus; assay: The compound was evaluated for the mouse active Arthus (MAA) reaction activity expressed as inhibitory dose.; type: functional; settings: read-out: ID50 (the source's name); procedure, shortened: as §1
Cavia porcellus [28] = assay: Tested in delayed hypersensitivity skin reaction (DHSR) after subcutaneous administration, activity reported as percent inhibition of erythema/induration of lesion; 14/42; type: functional
Mus musculus [29] = assay: The compound was evaluated for the mouse active Arthus (MAA) reaction activity for an ip screening dose of 50 mg/kg; type: functional; settings: route intraperitoneal; procedure, shortened: as §1
Cavia porcellus [30] = assay: Tested in delayed hypersensitivity skin reaction (DHSR) after subcutaneous administration, activity reported as percent inhibition of erythema/induration of lesion; 9/32; type: functional; procedure, shortened: as §2

## O=S1(=O)C/C(=C\c2ccc(Cl)cc2)C2=NN(c3ccccc3)C(c3ccc(Cl)cc3)C2C1 (centres undefined)
Cavia porcellus [1]
  Activity: 0

## CN1CCN(CCCN2N=C3/C(=C/c4ccccc4)CS(=O)(=O)CC3C2c2ccccc2)CC1.O=C(O)/C=C\C(=O)O (centres undefined)
Mus musculus [2]
  inhibition in vivo at 150 mg/kg: > 60%
Mus musculus [3]
  inhibition in vivo at 300 mg/kg: 31%
Cavia porcellus [4]
  Activity: 7

## CCCN1N=C2/C(=C/c3ccc(Cl)cc3)CS(=O)(=O)CC2C1c1ccc(Cl)cc1 (centres undefined)
Mus musculus [5]
  inhibition in vivo at 150 mg/kg: 41%
Cavia porcellus [6]
  Activity: 24

## CCCn1nc(-c2ccc(OC)cc2)c2c1/C(=C/c1ccc(OC)cc1)CSC2
Mus musculus [7]
  inhibition in vivo at 150 mg/kg: 31%
Cavia porcellus [8]
  Activity: 15

## CCCN1N=C2/C(=C/c3ccccc3)C[S+]([O-])CC2C1c1ccccc1 (single isomer, unassigned; isomer B)
Mus musculus [5]
  inhibition in vivo at 150 mg/kg: 41%

## C(=C1/CSCC2C1=NNC2c1ccccc1)/c1ccccc1 (centres undefined)
Mus musculus [5]
  inhibition in vivo at 150 mg/kg: 41%
Cavia porcellus [9]
  Activity: 23

## O=C(c1ccc(Cl)cc1)N1N=C2/C(=C/c3ccccc3)CS(=O)(=O)CC2C1c1ccccc1 (centres undefined)
Cavia porcellus [10]
  Activity: 1
Mus musculus [11]
  inhibition in vivo at 150 mg/kg: 31%

## CN1CCN(CCCN2N=C3/C(=C/c4ccc([S+](C)[O-])cc4)COCC3C2c2ccc([S+](C)[O-])cc2)CC1.O=C(O)/C=C\C(=O)O (centres undefined)
Mus musculus [2]
  inhibition in vivo at 150 mg/kg: < 20%
Cavia porcellus [12]
  Activity: 0

## Cc1ccccc1/C=C1\CSCC2C1=NN(CCCN1CCN(C)CC1)C2c1ccccc1C.O=C(O)/C=C\C(=O)O (centres undefined)
Cavia porcellus [13]
  Activity: 24
Mus musculus [14]
  inhibition in vivo at 150 mg/kg: > 60%
Mus musculus [15]
  ED50: 30 mg/kg
[16]
  LD50: > 1200 mg/kg
[17]
  LD50: 170 mg/kg
[18]
  selectivity ratio: > 5.3
Mus musculus [19]
  inhibition in vivo at 300 mg/kg: 41%
Mus musculus [20]
  ED50: 225 mg/kg
[21]
  selectivity ratio: 5.7

## CCCN1N=C2/C(=C/c3ccc(OC)cc3)CSCC2C1c1ccc(OC)cc1 (centres undefined)
Mus musculus [5]
  inhibition in vivo at 150 mg/kg: 41%
Cavia porcellus [22]
  Activity: 12
Mus musculus [23]
  inhibition in vivo at 300 mg/kg: < 20%

## CCCN1N=C2/C(=C/c3ccc(OC)cc3)C[S+]([O-])CC2C1c1ccc(OC)cc1 (single isomer, unassigned; isomer A)
Cavia porcellus [24]
  Activity: 4
Mus musculus [5]
  inhibition in vivo at 150 mg/kg: 41%

## OCCN1N=C2/C(=C/c3ccccc3)CSCC2C1c1ccccc1 (centres undefined)
Mus musculus [25]
  inhibition in vivo at 150 mg/kg: 21%
Cavia porcellus [26]
  Activity: 4

## CCCn1nc(-c2ccccc2)c2c1/C(=C/c1ccccc1)COC2
Mus musculus [7]
  inhibition in vivo at 150 mg/kg: 31%

## Cc1ccccc1/C=C1\CS(=O)(=O)CC2C1=NN(CCCN1CCN(C)CC1)C2c1ccccc1C.O=C(O)/C=C\C(=O)O (centres undefined)
Mus musculus [14]
  inhibition in vivo at 150 mg/kg: > 60%
[17]
  LD50: 130 mg/kg
[21]
  selectivity ratio: < 3.5
Mus musculus [27]
  ED50: < 37.5 mg/kg
Cavia porcellus [28]
  Activity: 14

## CN1CCN(CCCN2N=C3/C(=C/c4ccccc4)COCC3C2c2ccccc2)CC1.O=C(O)/C=C\C(=O)O (centres undefined)
Mus musculus [29]
  inhibition in vivo at 50 mg/kg: > 60%
Cavia porcellus [30]
  Activity: 9
